From PubChem BioAssay
An excerpt weighted towards active compounds, which were near 6% of everything screened.
Ecoli WT expand: E. coli BW25113 growth inhibition, expanded screen | AID 710 | growth inhibition, % at 100 µM | hit rate 0.15% among 98,000 | OD600 absorbance;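 active = growth inhibition above about 50% at one test dose, limit read from the data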;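 note: growth measured after 20 h incubation at 37 °C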
PostGolgi ctrl: yeast control strain growth, post-Golgi counter-screen; efflux-deficient yeast background strain, growth absorbance A615, 16 h; inhibition, % at 10 µM; AID 738; hit rate 5% among 98,000
EphB4 ephrin blk: antagonists of human EphB4-ephrin-B2 interaction | EphB4 LBD / TNYL-RAW-Alexa532 peptide, fluorescence polarization | P54760 | inhibition, % at 7 µM | hit rate 0.15% among 97,000;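 active = inhibition above the screen-wide mean inhibition plus 3 SD, cut at about 15% in these data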;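 note: 0% = DMSO wells and 100% = excess unlabeled TNYL-RAW peptide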
PostGolgi yeast: growth inhibition of a yeast mutant, post-Golgi transport screen; inhibition, % at 10 µM; post-Golgi transport phenotypic cell assay; hit rate 0.9% among 98,000;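 note: yeast cells grown in 1536-well plates; yeast grown about 18 h at 30C before absorbance read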
Ecoli tolC: E. coli tolC mutant growth inhibition; AID 573; E. coli BW25113 tolC mutant growth, OD615; hit rate 2.2% among 65,000; growth inhibition, % at 10 µM (by protocol);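 active = growth inhibition at or above a cutoff equal to the mean over every tested compound plus 3 SD, cut at about 60% in these data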;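 note: growth measured after 20 h incubation at 37 °C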
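Assay system: tolC-deleted E. coli BW25113. Medium: kanamycin-containing LB broth (50 µg/mL). Dosing: 10 µM final, single dose. Timing: bacterial growth with compound for 20 h at 37 °C. Detection: A615 absorbance measurement. Read-out basis: growth inhibition in percent.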
Numbers without * were called inactive; · = not tested or not shown. Cut-off read from the data, not from the text of the source, unless noted: active = inhibition above about 30%; inactive = the rest.

SMILES	Ecoli WT expand	PostGolgi ctrl	EphB4 ephrin blk	PostGolgi yeast	Ecoli tolC
Cc1cccc(-n2ncc3c(N(C)C4CCCCC4)ncnc32)c1	·	·	·	·	94*
CC(=O)Nc1cccc(Oc2nc(C)cc(C)c2C#N)c1	0	32*	6	-5	3
CCc1ccc(OCC(O)CN2CCN(c3ccccc3)CC2)cc1 (centres undefined)	10	33*	-9	7	7
CC(C)c1ccccc1NC(=O)c1cccc(NC(=O)c2ccccc2)c1	-15	8	-3	-5	·
COc1ccc(S(=O)(=O)Nc2ccccc2C(=O)NCc2ccco2)cc1	2	31*	2	0	8
Nc1nonc1C(=O)NCCNCc1cc(Br)ccc1OCc1ccccc1F	-1	7	0	3	58
O=C1CC(N2CCCc3ccccc32)C(=O)N1c1ccccc1Cl (centres undefined)	·	·	-1	·	·
c1ccc(-c2nc(-c3ccncc3)no2)cc1	6	10	3	4	16
CN(C1CCCCC1)S(=O)(=O)c1ccc(NC(=O)C2CCCCC2)cc1	2	63*	-3	-6	·
CC1CC(C)CN(C(=O)c2ccc3c(=O)n(Cc4ccc5c(c4)OCO5)c(=S)[nH]c3c2)C1 (centres undefined)	-15	36*	7	-3	·
CCCCC(=O)Nc1cccc(-c2nnc(-c3ccccc3)o2)c1	-5	8	-8	4	68*
O=C(CN(Cc1ccco1)C(=O)c1cccc(Cl)c1)Nc1c(Cl)cc(Cl)cc1Cl	-7	15	-6	-2	·
CCOc1ccccc1NC1=C(Cl)C(=O)N(Cc2ccccc2)C1=O	-7	33*	3	12	·
COc1cccc(/C=N/NC(=O)c2cc(-c3cccn3C)n[nH]2)c1	4	4	-5	4	·
O=S(=O)(c1cccc(NC(=S)Nc2ccc(Br)cc2Cl)c1)N1CCOCC1	18	1	-8	6	·
N#CC(c1cccc(Cl)c1)c1ncc(C(F)(F)F)cc1Cl (centres undefined)	12	11	1	8	·
NC(=O)c1ccc(C(F)(F)F)n(Cc2ccc(Cl)cc2)c1=O	-2	20	-6	-2	·
N#Cc1c(N)nc(SCc2ccncc2)c(C#N)c1-c1cccs1	-11	49*	·	-2	-5
Cc1ccc2c(c1)cc(CN(Cc1cccnc1)C(=O)NCc1ccccc1)c1nnnn12	-8	4	1	-6	·
CCCCc1nc(NCCN2CCOCC2)c(C#N)c2c1COC(C)(C)C2	6	102*	5	15	16
CCOC(=O)c1nn(-c2ccc(Br)cc2)cc1C(=O)c1cccc2ccccc12	-3	31*	10	2	·
CSc1nc2nccc(/C=C\c3ccccc3)n2n1	-11	14	0	-1	·
CC(C)c1nc(SCC(=O)N2c3ccccc3CC2C)c2ccccc2n1 (centres undefined)	-21	37*	-1	12	·
COC(=O)COc1ccc(S(=O)(=O)N2CCc3ccccc3C2)cc1C	-7	7	9	-4	·
c1ccc(Cn2nnc3c(N4CCc5ccccc5C4)ncnc32)cc1	-21	30*	0	-2	60
SMILES	Ecoli WT expand	PostGolgi ctrl	EphB4 ephrin blk	PostGolgi yeast	Ecoli tolC
c1ccc2c(c1)nc(N1CCOCC1)c1nncn12	1	0	0	14	·
Cc1cccc(OCCn2c(NC(=O)c3ccco3)nc3ccccc32)c1	-6	51*	-4	3	98*
CS(=O)(=O)N(CC(O)Cn1c2ccccc2c2ccccc21)c1ccccc1 (centres undefined)	-16	8	-5	-7	59
CCOC(=O)C1CCN(C(=O)Cc2c(F)cccc2Cl)CC1	1	16	-6	-3	3
O=S(=O)(Cc1ccc(Cl)cc1)c1ccccc1-c1nnc(-c2ccc(Cl)cc2)o1	-17	29	2	10	·
COC(=O)c1nn(-c2ccccc2)c(=O)cc1Oc1ccccc1	4	1	-3	12	·
COc1ccc(-c2cnc(SCC(=O)Nc3cc(C)on3)n2Cc2ccco2)cc1	-13	17	2	0	80*
CCOC(=O)N1CCN(c2nc3ccccc3nc2C(C#N)S(=O)(=O)c2ccc(C)cc2)CC1 (centres undefined)	-1	18	1	3	77*
N#CC1=C(N)NC(SCc2ccc(Cl)cc2)=C(C#N)C12CCCCC2	-5	18	-3	48*	7
O=C(CN1CCN(c2ncc(C(F)(F)F)cc2Cl)CC1)N1CCN(c2ncc(C(F)(F)F)cc2Cl)CC1	-1	30*	2	-4	·
CCC(Sc1nnnn1-c1ccccc1)C(=O)Nc1nc2ccccc2s1 (centres undefined)	-38	44*	1	9	74*
CC1CCN(c2ncnc3c2cnn3-c2ccccc2)CC1	-6	32*	4	5	49
